Source: publication PMC2704382 (Cell, 2009)
One block for each molecule: values may come before it.

Key:
[1] = system: GSK3β; assay: In vitro GSK3β kinase assay; format: biochemical; conditions: 2 µM protein
[2] = system: GSK3β; format: binding; conditions: GST-tagged DISC1 fragments, purified His-tagged GSK3β, in vitro
[3] = system: AHPs; assay: AHP cell proliferation assay; format: cell-based; conditions: 200 ng/ml in culture medium; cell numbers counted for 2 days; n=3
Outline: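 Adult hippocampal progenitors transduced 2 days with GFP-expressing lentivirus (control, DISC1 shRNA or WT-hDISC1), then FACS-sorted on GFP. 2×10^4 cells seeded per well in medium with recombinant Wnt3a (200 ng/ml) or vehicle. Cells counted each day for 2 days; n=3.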

Inhibition of GSK3β autophosphorylation [1]: started to inhibit
B1: DISC1 221–355: GST-tagged DISC1 protein fragment spanning 221–355 (protein, UniProt Q9NRI5 221-355, looked up, fragment)
chain: GERGEAEGCPPSREAESHCQSPQEMGAKAASLDGPHEDPRCLSRPFSLLATRVSADLAQAARNSSRPERDMHSLPDMDPGSSSSLDPSLAGCGGDGSSGSGDAHSWDTLLRKWEPVLRDCLLRNRRQMEVISLRL
modifications: GST tag

Inhibition of GSK3β autophosphorylation [1]: started to inhibit
B2: DISC1 356–595: GST-tagged DISC1 protein fragment spanning residues 356–595 (protein)
chain: LKLQKCQEKVVEDGDYDTAETLRQRLEELEQEKGRLSWALPSQQPALRSFLGYLAAQIQVALHGATQRAGSDDPEAPLEGQLRTTAQDSLPASITRRDWLIREKQRLQKEIEALQARMSALEAKEKRLSQELEEQEVLLRWPGCDLMALVAQMSPGQLQEVSKALGETLTSANQAPFQVEPPETLRSLRERTKSLNLAVRELTAQVCSGEKLCSSLRRRLSDLDTRLPALLEAKMLALSG
modifications: left off: GST, end not stated, kept
Interaction with GSK3β [2]: strong interactions

B3: Wnt3a: recombinant Wnt3a protein (protein, UniProt P56704 19-352, looked up)
Protein Wnt-3a: SYPIWWSLAVGPQYSSLGSQPILCASIPGLVPKQLRFCRNYVEIMPSVAEGIKIGIQECQHQFRGRRWNCTTVHDSLAIFGPVLDKATRESAFVHAIASAGVAFAVTRSCAEGTAAICGCSSRHQGSPGKGWKWGGCSEDIEFGGMVSREFADARENRPDARSAMNRHNNEAGRQAIASHMHLKCKCHGLSGSCEVKTCWWSQPDFRAIGDFLKDKYDSASEMVVEKHRESRGWVETLRPRYTYFKVPTERDLVYYEASPNFCEPNPETGSFGTRDRTCNVSSHGIDGCDLLCCGRGHNARAERRREKCRCVFHWCCYVSCQECTRVYDVHTCK
Proliferation of AHPs [3]: significantly stimulated
